Results from ChEMBL document CHEMBL3421570, “Combinatorial Libraries As a Tool for the Discovery of Novel, Broad-Spectrum Antibacterial Agents Targeting the ESKAPE Pathogens” (J Med Chem, 2015).
Converted amounts (≈) assume the structure as drawn. The source made the active and inactive calls. The rule behind the calls is not given here.

What was measured:
[1] = Induction of hemolysis in human RBC at 10 uM incubated for 15 mins; format: cell-based, Erythrocyte; conditions: red blood cells, read-out: Activity
Procedure, shortened: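 Human RBCs from whole blood, resuspended 20% v/v in HA buffer (NaCl, CaCl2), compound 10 μM, 15 min at 37°C. Centrifuged 5,500 g for 1 min, supernatant OD543 read. Percent hemolysis against DMF vehicle (0%) and 1.0% Triton X-100 (100%); triplicate.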

Enterococcus faecium [2] = assay: Bactericidal activity against Enterococcus faecium after 24 hrs; format: functional
Acinetobacter baumannii [3] = assay: Antimicrobial activity against Acinetobacter baumannii assessed as inhibition of microbial growth after 24 hrs; format: functional
Procedure, shortened: (§1)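 Broth microdilution against multidrug-resistant clinical ESKAPE isolates. Overnight cultures (TSB for Gram-positives, LB for Gram-negatives) diluted 1:1000 in fresh medium, compound in DMF (≤2.0% DMF) added at decreasing concentrations, 37°C.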

[4] = Cytotoxicity against human A549 cells assessed as cell viability recovery up to 125 uM after 48 hrs by MTT assay; format: cell-based; conditions: read-out: Activity
Procedure, shortened: (§2)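 A549 cells grown in F-12K with L-glutamine, 10% FBS, 1% penicillin-streptomycin, seeded at 1.0 × 10^5 ml−1, allowed to adhere 24 h (37°C, 5% CO2), then exposed to compound in 45% w/v (2-hydroxypropyl)-β-cyclodextrin vehicle for 48 h. MTT 4 h, formazan solubilized in DMSO, absorbance 540 nm. Percent recovery versus vehicle-only; IC50 derived; at least three independent experiments.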

Enterococcus faecium [5] = assay: Antibiofilm activity against Enterococcus faecium incubated for 24 hrs followed by biofilm resuspension in PBS and measured after 24 hrs; format: functional
Procedure, shortened: (§3)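 Biofilms grown 24 h in 96-well plates from overnight cultures standardized to OD600 0.5 in fresh medium (human serum only for S. aureus; TSB for Gram-positives, LB for Gram-negatives). Medium then replaced with fresh medium containing a concentration range above and below MIC, 37°C overnight. After 24 h biofilm resuspended in PBS, serially diluted, plated in duplicate, CFU counted after 24 h at 37°C. Activity relative to untreated; three technical replicates; MBEC50 reported.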

Staphylococcus aureus [6] = assay: Induction of spontaneous mutation in Staphylococcus aureus at 2 to 10 MIC; format: functional, organism-based
Enterobacter cloacae [7] = assay: Antibiofilm activity against Enterobacter cloacae incubated for 24 hrs followed by biofilm resuspension in PBS and measured after 24 hrs; format: functional; procedure, shortened: as §3
[8] = Selectivity index, ratio of IC50 for human A549 cells to MIC for Acinetobacter baumannii
Enterobacter cloacae [9] = assay: Antimicrobial activity against Enterobacter cloacae assessed as inhibition of microbial growth after 24 hrs; format: functional; procedure, shortened: as §1
Staphylococcus aureus [10] = assay: Bactericidal activity against Staphylococcus aureus after 24 hrs; format: functional
Klebsiella pneumoniae [11] = assay: Induction of spontaneous mutation in Klebsiella pneumoniae at 2 to 10 MIC; format: functional, organism-based
Staphylococcus aureus [12] = assay: Bactericidal activity against methicillin-resistant Staphylococcus aureus at MIC measured after drug wash out after 120 mins by time kill assay; format: functional
Procedure, shortened: (§4)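 MRSA from stationary phase was regrown 3 h in TSB and seeded at OD600 0.5. […] After 120 min, cells were centrifuged and washed, serially diluted and plated for CFU. Percent recovery is relative to no-drug controls.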

Enterococcus faecium [13] = assay: Antimicrobial activity against Enterococcus faecium assessed as inhibition of microbial growth after 24 hrs; format: functional; procedure, shortened: as §1
Enterococcus faecium [14] = assay: Induction of spontaneous mutation in Enterococcus faecium at 2 to 10 MIC; format: functional, organism-based
Acinetobacter baumannii [15] = assay: Bactericidal activity against Acinetobacter baumannii after 24 hrs; format: functional
Staphylococcus aureus [16] = assay: Ratio of MIC for Staphylococcus aureus measured after 8 cycle passage to MIC for wild type Staphylococcus aureus; format: functional
Pseudomonas aeruginosa [17] = assay: Induction of spontaneous mutation in Pseudomonas aeruginosa at 2 to 10 MIC; format: functional, organism-based; conditions: 2 to 10 x MIC
[18] = Selectivity index, ratio of IC50 for human A549 cells to MIC for Pseudomonas aeruginosa
Pseudomonas aeruginosa [19] = assay: Antibiofilm activity against Pseudomonas aeruginosa incubated for 24 hrs followed by biofilm resuspension in PBS and measured after 24 hrs; format: functional; procedure, shortened: as §3
Enterococcus faecium [20] = assay: Antimicrobial activity against Enterococcus faecium assessed as inhibition of microbial growth at 45 uM after 24 hrs; format: functional, organism-based
Procedure, shortened: (§5)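 Broth microdilution single-concentration read: overnight cultures diluted 1:1000, compound in DMF (≤2.0%) added, 37°C for 24 h, growth inhibition scored visually by lack of turbidity; triplicate. Gram-positives grown in TSB, Gram-negatives in LB.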

Enterobacter cloacae [21] = assay: Bactericidal activity against Enterobacter cloacae after 24 hrs; format: functional
[22] = Cytotoxicity against human A549 cells assessed as cell viability recovery at 225 uM after 48 hrs by MTT assay; format: cell-based; conditions: read-out: Activity; procedure, shortened: as §2
[23] = Selectivity index, ratio of IC50 for human A549 cells to MIC for Enterococcus faecium
Staphylococcus aureus [24] = assay: Antimicrobial activity against Staphylococcus aureus USA300 strain FPR3757 infected in mouse model of lethal peritonitis assessed as mouse survival at 2 uM, im dosed 1 hr post infection and measured after 5 days post infection; format: functional, organism-based
Procedure, shortened: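 Mice, six per group, infected i.p. with 1 × 10^8 CFU ml−1 S. aureus USA300 FPR3757 in PBS with 5% mucin. Compound given i.m. at 2 μM 1 h later; vehicle 45% w/v (2-hydroxypropyl)-β-cyclodextrin in water i.v.; vancomycin i.v. as control. Monitored twice daily for 5 days, pre-moribund animals euthanized. Survival compared by log-rank test.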

Klebsiella pneumoniae [25] = assay: Bactericidal activity against Klebsiella pneumoniae after 24 hrs; format: functional
Pseudomonas aeruginosa [26] = assay: Bactericidal activity against Pseudomonas aeruginosa after 24 hrs; format: functional
Enterobacter cloacae [27] = assay: Induction of spontaneous mutation in Enterobacter cloacae at 2 to 10 MIC; format: functional, organism-based
Pseudomonas aeruginosa [28] = assay: Antimicrobial activity against Pseudomonas aeruginosa isolate 1420 assessed as inhibition of microbial growth at 2 uM after 24 hrs; format: functional, organism-based
[29] = Selectivity index, ratio of IC50 for human A549 cells to MIC for Klebsiella pneumoniae
Pseudomonas aeruginosa [30] = assay: Antimicrobial activity against Pseudomonas aeruginosa assessed as inhibition of microbial growth after 24 hrs; format: functional; procedure, shortened: as §1
Acinetobacter baumannii [31] = assay: Induction of spontaneous mutation in Acinetobacter baumannii at 2 to 10 MIC; format: functional, organism-based
Pseudomonas aeruginosa [32] = assay: Antimicrobial activity against Pseudomonas aeruginosa assessed as inhibition of microbial growth at 45 uM after 24 hrs; format: functional, organism-based; procedure, shortened: as §5
Klebsiella pneumoniae [33] = assay: Antibiofilm activity against Klebsiella pneumoniae incubated for 24 hrs followed by biofilm resuspension in PBS and measured after 24 hrs; format: functional; procedure, shortened: as §3
Staphylococcus aureus [34] = assay: Antimicrobial activity against Staphylococcus aureus assessed as inhibition of microbial growth after 24 hrs; format: functional; procedure, shortened: as §1
Enterobacter cloacae [35] = assay: Antimicrobial activity against Enterobacter cloacae assessed as inhibition of microbial growth at 45 uM after 24 hrs; format: functional, organism-based; procedure, shortened: as §5
Acinetobacter baumannii [36] = assay: Antimicrobial activity against Acinetobacter baumannii assessed as inhibition of microbial growth at 45 uM after 24 hrs; format: functional, organism-based; procedure, shortened: as §5
Staphylococcus aureus [37] = assay: Bactericidal activity against methicillin-resistant Staphylococcus aureus assessed as cell survival recovery at MIC measured after drug wash out after 120 mins by time kill assay; format: functional; procedure, shortened: as §4
Staphylococcus aureus [38] = assay: Antibiofilm activity against Staphylococcus aureus incubated for 24 hrs followed by biofilm resuspension in PBS and measured after 24 hrs; format: functional; procedure, shortened: as §3
Acinetobacter baumannii [39] = assay: Antibiofilm activity against Acinetobacter baumannii incubated for 24 hrs followed by biofilm resuspension in PBS and measured after 24 hrs; format: functional; procedure, shortened: as §3
Staphylococcus aureus [40] = assay: Effect on bacterial density of methicillin-resistant Staphylococcus aureus at MIC measured over 2 hrs period by time kill assay; format: functional, organism-based
A549 = assay: Cytotoxicity against human A549 cells after 48 hrs by MTT assay; format: cell-based; conditions: A549, 48 h; procedure, shortened: as §2
[41] = Selectivity index, ratio of IC50 for human A549 cells to MIC for Enterobacter cloacae
[42] = Selectivity index, ratio of IC50 for human A549 cells to MIC for Staphylococcus aureus
Klebsiella pneumoniae [43] = assay: Antimicrobial activity against Klebsiella pneumoniae assessed as inhibition of microbial growth after 24 hrs; format: functional; procedure, shortened: as §1
Pseudomonas aeruginosa [44] = assay: Antimicrobial activity against Pseudomonas aeruginosa isolate 1420 assessed as inhibition of microbial growth at 2 uM in presence of 100 uM efflux pump inhibitor reserpine after 24 hrs; format: functional, organism-based
Staphylococcus aureus [45] = assay: Antimicrobial activity against Staphylococcus aureus assessed as inhibition of microbial growth at 45 uM after 24 hrs; format: functional, organism-based; procedure, shortened: as §5
Klebsiella pneumoniae [46] = assay: Antimicrobial activity against Klebsiella pneumoniae assessed as inhibition of microbial growth at 45 uM after 24 hrs; format: functional, organism-based; procedure, shortened: as §5
Pseudomonas aeruginosa [47] = assay: Antimicrobial activity against Pseudomonas aeruginosa assessed as inhibition of microbial growth at 100 uM after 24 hrs; format: functional, organism-based; procedure, shortened: as §5

## CCCCCCCN1C(=N)N(CCCC[C@H]2CNC(=N)N2CCc2cccc(C(F)(F)F)c2)C[C@@H]1CCCC
[1]
  hemolysis at 0.25 h, 10 µM: 0.34%
Enterococcus faecium [2]
  MBC90: 1.9 µM (≈ 1.05 µg/mL)
Acinetobacter baumannii [3]
  MIC: 1.6 µM
[4]
  viability at 48 h: > 63%
Enterococcus faecium [5]
  MBEC50: 39 µM
Staphylococcus aureus [6]
  Activity: inactive
Enterobacter cloacae [7]
  MBEC50: 13 µM
[8]
  Selectivity Index: 100
Enterobacter cloacae [9]
  MIC: 1.6 µM
Staphylococcus aureus [10]
  MBC90: 3.1 µM (≈ 1.71 µg/mL)
Klebsiella pneumoniae [11]
  Activity: inactive
Staphylococcus aureus [12]
  fold change (FC): 2.5
Enterococcus faecium [13]
  MIC: 1.6 µM
Enterococcus faecium [14]
  Activity: inactive
Acinetobacter baumannii [15]
  MBC90: 3.1 µM (≈ 1.71 µg/mL)
Staphylococcus aureus [16]
  Ratio: 2
Pseudomonas aeruginosa [17]
  Activity: inactive
[18]
  Selectivity Index: 100
Pseudomonas aeruginosa [19]
  MBEC50: 20 µM
Enterococcus faecium [20]
  growth inhibition (GI): Active
Enterobacter cloacae [21]
  MBC90: 3.1 µM (≈ 1.71 µg/mL)
[22]
  viability at 48 h, 225 µM: 40%
[23]
  Selectivity Index: 100
Staphylococcus aureus [24]
  Activity: Active
Klebsiella pneumoniae [25]
  MBC90: 2.4 µM (≈ 1.32 µg/mL)
Pseudomonas aeruginosa [26]
  MBC90: 4 µM (≈ 2.2 µg/mL)
Enterobacter cloacae [27]
  Activity: inactive
Pseudomonas aeruginosa [28]
  growth inhibition (GI): inactive
[29]
  Selectivity Index: 100
Pseudomonas aeruginosa [30]
  MIC: 1.6 µM
Acinetobacter baumannii [31]
  Activity: inactive
Pseudomonas aeruginosa [32]
  growth inhibition (GI): Active
Klebsiella pneumoniae [33]
  MBEC50: 7 µM
Staphylococcus aureus [34]
  MIC: 1.6 µM
Enterobacter cloacae [35]
  growth inhibition (GI): Active
Acinetobacter baumannii [36]
  growth inhibition (GI): Active
Staphylococcus aureus [37]
  Survival: 0.2%
Staphylococcus aureus [38]
  MBEC50: 14 µM
Acinetobacter baumannii [39]
  MBEC50: 15 µM
Staphylococcus aureus [40]
  Activity: inactive
A549
  IC50: 164 µM
[41]
  Selectivity Index: 100
[42]
  Selectivity Index: 100
Klebsiella pneumoniae [43]
  MIC: 1.6 µM
Pseudomonas aeruginosa [44]
  growth inhibition (GI): Active
Staphylococcus aureus [45]
  growth inhibition (GI): Active
Klebsiella pneumoniae [46]
  growth inhibition (GI): Active

## COC(=O)[C@H]1[C@H]2C[C@@H]3c4[nH]c5cc(OC)ccc5c4CCN3C[C@H]2C[C@@H](OC(=O)c2cc(OC)c(OC)c(OC)c2)[C@@H]1OC
Pseudomonas aeruginosa [47]
  growth inhibition (GI): inactive
